The values that follow come from ChEMBL document CHEMBL6127097, “Structure-Guided Discovery of cis-Hexahydro-pyrido-oxazinones as Reversible, Drug-like Monoacylglycerol Lipase Inhibitors” (J Med Chem, 2024).

In brackets after ≈: the same amount, converted by molar mass. Activity calls are given as the source filed them. The calls are words filed in the database; no cut-off is given here.

Data set [1] can be described thus: Aqueous solubility of compound in phosphate buffer at pH 6.5 by HPLC or MS/MS analysis. Format: physicochemical. The note with it: buffer. The procedure, abridged:
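Lyophilization solubility assay (LYSA) starting from a 10 mM DMSO stock. DMSO was removed by centrifugal vacuum evaporation, then 0.05 M phosphate buffer pH 6.5 was added and samples sonicated. Filtrates were analysed by MS/MS and/or HPLC against a 4- to 7-point calibration curve.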

The nature of data set [2]: Chemical stability at pH 8 incubated for 2 hrs. In kind it is physicochemical. As to conditions: buffer, pH 8, 2 h. The procedure, abridged: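 Compound was held in aqueous buffer at the stated pH for 2 h at 37 °C.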
Data set [3] can be described thus: Clearance in human microsomes. Format: ADME, Microsome.
Data set [4] is described as follows: Clearance in rat microsomes. Format: ADME, Microsome.
The nature of data set [5]: Plasma protein binding in rat assessed as fraction unbound by equilibrium dialysis based LC-MS/MS method. In kind it is ADME, cell-free. For orientation: Equilibrium dialysis compares concentrations on both sides of a semipermeable membrane.
The nature of data set [6]: Tmax in Wistar rat at 5 mg/kg, po measured upto 24 hrs by LC-MS/MS analysis. Format: ADME, organism-based. The note with it: in vivo. The procedure, abridged:
(§1)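 Male Wistar rats, single dose. i.v. in NMP/0.9% NaCl 30:70; p.o. and i.p. in NMP/HPMC/diisooctyl sulfosuccinate 10:90; 3 per i.v./p.o. group, 6 i.p. K2EDTA plasma sampled 0.083–7 h, plus 24 h for i.v./p.o.; brain and CSF at 1, 2, 7 h (i.p. only). LC-MS/MS, noncompartmental analysis.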

Data set [7] in a line: AUClast in Wistar rat at 5 mg/kg, po measured upto 24 hrs by LC-MS/MS analysis. In kind it is ADME, organism-based. As to conditions: in vivo. The procedure, abridged: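 Male Wistar rats (N = 3 per group) received a single dose. The i.v. dose was 1 mg/kg in NMP/0.9% NaCl 30:70. The p.o. dose was 5 mg/kg in NMP/HPMC/diisooctyl sulfosuccinate 10:90. Blood was taken into K2EDTA from 0.083 (i.v.) or 0.25 h to 24 h. Plasma was assayed by LC-MS/MS and analysed non-compartmentally.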

Data set [8] is described as follows: Bioavailability in Wistar rat at 10 mg/kg, ip measured upto 24 hrs by LC-MS/MS analysis. Format: ADME, organism-based. The note with it: in vivo.
The nature of data set [9]: Ratio of drug concentration in Wistar rat brain to plasma at 10 mg/kg, ip measured upto 7 hrs by LC-MS/MS analysis. Format: ADME, organism-based. The essentials: as §1
The nature of data set [10]: Ratio of drug concentration in Wistar rat CSF to plasma at 10 mg/kg, ip measured upto 7 hrs by LC-MS/MS analysis. Format: ADME, organism-based. The procedure, abridged: as §1
A short description of data set [11]: Unbound brain to plasma partition coefficient of compound in Wistar rat at 10 mg/kg, ip measured upto 7 hrs by LC-MS/MS analysis. In kind it is ADME, organism-based. As to conditions: read-out: K(p,uu,brain). The procedure, abridged: as §1
The target of the next data set is CYP2D6 (Homo sapiens, UniProt P10635). The experiment in a line: Inhibition of CYP2D6 (unknown origin) at 10 uM relative to control. Format: ADME.
A short description of data set [12]: Average drug concentration in mouse plasma at 3 mg/kg, ip measured after 4 hrs. In kind it is ADME, organism-based. As to conditions: in vivo. The essentials:
(§2)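 Mice received 3, 10 or 30 mg/kg i.p. The compound was dissolved in DMSO/Tween 80 (1:1) and diluted with 8 parts saline (NaCl/DMSO/TW80 80/10/10). Plasma was taken 4 h after injection and average concentrations reported.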

Data set [13] can be described thus: Average drug concentration in mouse plasma at 30 mg/kg, ip measured after 4 hrs. The note with it: in vivo. In kind it is ADME, organism-based. The procedure, abridged:
as §2

A short description of data set [14]: Average drug concentration in mouse plasma at 30 mg/kg, ip measured after 2 hrs. In kind it is ADME, organism-based. The note with it: read-out: Cave. The procedure, abridged:
(§3)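 In a time course, mice were injected i.p. with 30 mg/kg in NaCl/DMSO/Tween 80 (80/10/10). Average plasma levels were determined at the stated time points over 24 h.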

Data set [15] can be described thus: Average drug concentration in mouse plasma at 30 mg/kg, ip measured after 16 hrs. As to conditions: in vivo. In kind it is ADME, organism-based. The procedure, abridged: as §3
Data set [16] addresses T1, Monoglyceride lipase (Rattus norvegicus, UniProt Q8R431).
T1 sequence (Q8R431 whole entry): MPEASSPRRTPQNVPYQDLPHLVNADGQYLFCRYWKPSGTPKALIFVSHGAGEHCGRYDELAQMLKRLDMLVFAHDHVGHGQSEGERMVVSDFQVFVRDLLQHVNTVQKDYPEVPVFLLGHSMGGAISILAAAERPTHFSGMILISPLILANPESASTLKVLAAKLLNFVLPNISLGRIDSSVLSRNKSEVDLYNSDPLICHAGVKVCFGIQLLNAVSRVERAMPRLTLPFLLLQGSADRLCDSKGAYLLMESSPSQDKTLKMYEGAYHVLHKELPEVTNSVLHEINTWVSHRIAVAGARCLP
The data set is described as follows: Inhibition of rat MAGL using native substrate by Rapidfire MS assay.

The target of data set [17] is T2, Monoglyceride lipase (Mus musculus, UniProt O35678).
T2 sequence (O35678 whole entry): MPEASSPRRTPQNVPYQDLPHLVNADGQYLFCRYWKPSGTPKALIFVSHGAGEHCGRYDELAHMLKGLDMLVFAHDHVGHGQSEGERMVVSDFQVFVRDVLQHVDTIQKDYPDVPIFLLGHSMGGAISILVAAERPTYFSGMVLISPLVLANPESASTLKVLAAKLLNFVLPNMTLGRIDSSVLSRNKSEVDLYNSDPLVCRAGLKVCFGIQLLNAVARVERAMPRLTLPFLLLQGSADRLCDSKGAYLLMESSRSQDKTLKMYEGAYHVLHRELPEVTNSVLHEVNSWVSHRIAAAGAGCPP
The data set is described as follows: Inhibition of mouse MAGL using native substrate by Rapidfire MS assay.

The subject of the next data set is Mus musculus. The experiment in a line: Antiinflammatory activity in LPS-induced CD-1 mouse neuroinflammation model assessed as decrease in brain IL-1beta mRNA expression at 30 mg/kg, ip measured after 6 hrs by qRT-PCR analysis. Format: functional, organism-based. The essentials: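 CD-1 mice received NaCl + vehicle, LPS (5 mg/kg) + vehicle, or LPS + inhibitor at 30 mg/kg i.p. The vehicle was NaCl/DMSO/Tween 80, 80/10/10. Mice were killed 6 h after compound dosing. LCN2 and IL1b mRNA in cortical brain lysates were quantified by droplet digital qRT-PCR.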
On the technique in general: Quantitative PCR measures a nucleic acid by following its amplification.

Data set [18] concerns the target Fatty acid amide hydrolase (Mus musculus) (UniProt O08914). The data set is described as follows: Inhibition of FAAH in mouse brain lysates at 10 uM by ABPP assay.

The solubility is the dissolved amount per volume that the medium holds. A high value points to a readily soluble substance. In general, microsomal CLint refers to the rate of metabolic loss divided by the concentration. Broadly, the fraction unbound is free concentration divided by total concentration. As usually defined, the Tmax is the time from dosing to the highest level. For orientation: AUC(0-t) means exposure summed from dosing to a finite time, without extrapolation to infinity. What is called Kp is tissue or fluid exposure divided by exposure in the circulation. In general, inhibition refers to the drop in the measured response relative to a control, in per cent. A word on the IC50: it is the point on the concentration scale where inhibition reaches its midpoint.

Sequence of CYP2D6 (P10635 whole entry): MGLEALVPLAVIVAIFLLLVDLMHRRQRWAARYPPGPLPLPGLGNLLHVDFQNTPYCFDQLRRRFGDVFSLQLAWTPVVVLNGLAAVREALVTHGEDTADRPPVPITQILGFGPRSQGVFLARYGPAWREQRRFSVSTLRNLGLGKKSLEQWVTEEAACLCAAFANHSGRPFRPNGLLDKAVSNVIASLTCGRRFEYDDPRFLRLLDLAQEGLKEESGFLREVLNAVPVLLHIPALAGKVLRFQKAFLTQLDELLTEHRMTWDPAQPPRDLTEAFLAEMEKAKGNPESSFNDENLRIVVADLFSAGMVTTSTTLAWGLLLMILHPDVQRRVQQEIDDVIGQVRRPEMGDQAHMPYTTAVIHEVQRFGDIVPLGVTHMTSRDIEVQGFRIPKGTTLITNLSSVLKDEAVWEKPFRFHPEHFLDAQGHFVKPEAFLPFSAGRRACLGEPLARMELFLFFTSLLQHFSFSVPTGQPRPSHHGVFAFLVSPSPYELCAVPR
Sequence of Fatty acid amide hydrolase (Mus musculus) (O08914 whole entry, looked up): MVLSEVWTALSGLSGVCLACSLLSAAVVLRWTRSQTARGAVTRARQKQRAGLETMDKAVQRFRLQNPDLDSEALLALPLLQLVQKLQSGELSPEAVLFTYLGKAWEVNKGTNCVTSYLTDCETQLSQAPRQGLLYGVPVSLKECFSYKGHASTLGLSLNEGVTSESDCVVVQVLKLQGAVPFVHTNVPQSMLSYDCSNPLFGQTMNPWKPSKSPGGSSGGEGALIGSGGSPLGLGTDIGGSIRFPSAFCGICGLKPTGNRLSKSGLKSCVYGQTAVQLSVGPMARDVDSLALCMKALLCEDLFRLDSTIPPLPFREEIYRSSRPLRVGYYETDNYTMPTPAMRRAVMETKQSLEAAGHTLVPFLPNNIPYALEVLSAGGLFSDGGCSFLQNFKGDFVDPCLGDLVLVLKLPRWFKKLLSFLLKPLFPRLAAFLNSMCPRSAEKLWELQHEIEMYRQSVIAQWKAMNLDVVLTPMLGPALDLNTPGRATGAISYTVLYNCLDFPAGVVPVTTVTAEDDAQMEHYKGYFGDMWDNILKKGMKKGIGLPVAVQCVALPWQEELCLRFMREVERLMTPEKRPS

`O=C1CO[C@H]2CCN(C(=O)N3CCC(Cc4ccc(C(F)(F)F)cc4)CC3)C[C@H]2N1` [listing 1 of 2 here] showed a solubility in [1] of 231 µg/mL (≈ 543 µM). The Stability result in data set [2] is “Stable”. In addition, the figures for the microsomal CLint in data set [3] and in data set [4] were under 10 µL/min/mg and 11 µL/min/mg, respectively. Moreover, in [5], the fraction unbound was found to be 0.032. The Tmax in data set [6] was 6 h. Further, the AUC(0-t) at 24 h in data set [7] came out at 19100 ng·h/mL. In addition, in data set [8], the bioavailability is 111%. Moreover, the Kp at 7 h in data set [9] stood at 1.1; in data set [10] it was 0.017. Further, the Kp uu at 7 h in data set [11] turned out to be 0.53. The inhibition at 10 µM against CYP2D6 was -12%. In addition, the Cave was found to be 1.901 µM in data set [12], 27.765 µM in data set [13] and 2.955 µM in [15]. In data set [14], the concentration at 2 h worked out at 42 µM. For the same molecule, the IC50 amounted to 71 nM against Monoglyceride lipase [16] and 91 nM against Monoglyceride lipase [17].
In the case of `O=C1CO[C@H]2CCN(C(=O)N3CCC(Cc4ccc(C(F)(F)F)cc4)CC3)C[C@H]2N1` [listing 2 of 2 here], the result with Mus musculus was Active. Moreover, the inhibition entry in data set [18] was “inactive”.
